Columns and labels:
Type in all cases: functional
SK-MEL-5 = experiment: Cytotoxicity against human SK-MEL-5 cells assessed as cell growth at 10 uM after 48 hrs by SRB assay relative to untreated control; settings: SK-MEL-5, 48 h, read-out: Activity
Outline: (§1)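 NCI-60 single-dose screen. Compounds were added to the cultures at 10 μM and incubated for 48 h. The end point was sulforhodamine B protein staining read spectrophotometrically. Growth is reported as percent of untreated control cells.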

ACHN = experiment: Cytotoxicity against human ACHN cells assessed as cell growth at 10 uM after 48 hrs by SRB assay relative to untreated control; settings: read-out: Activity
Outline: (§2)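 NCI-60 panel screen at a single concentration of 10 μM with 48 h incubation. Cell density measured by sulforhodamine B protein-binding dye and read spectrophotometrically. Growth expressed as percent of untreated control cells.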

SNB-19 = experiment: Cytotoxicity against human SNB19 cells assessed as cell growth at 10 uM after 48 hrs by SRB assay relative to untreated control; settings: SNB-19, 48 h, read-out: Activity; outline: as §1
BT-549 = experiment: Cytotoxicity against human BT549 cells assessed as cell growth at 10 uM after 48 hrs by SRB assay relative to untreated control; settings: BT-549, 48 h, read-out: Activity; outline: as §2
MDA-MB-231 = experiment: Cytotoxicity against human MDA-MB-231 cells assessed as cell growth at 10 uM after 48 hrs by SRB assay relative to untreated control; settings: MDA-MB-231, 48 h, read-out: Activity
Outline: (§3)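 NCI-60 one-dose screen: each agent added at 10 µM, cultures incubated 48 h. Endpoint by sulforhodamine B protein-binding dye read spectrophotometrically; growth expressed as percent of untreated control cells.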

[1] = Cytotoxicity against human Hs578T cells assessed as cell growth at 10 uM after 48 hrs by SRB assay relative to untreated control; settings: Hs-578T, read-out: Activity; outline: as §2
OVCAR-8 = experiment: Cytotoxicity against human OVCAR8 cells assessed as cell growth at 10 uM after 48 hrs by SRB assay relative to untreated control; settings: OVCAR-8, 48 h, read-out: Activity; outline: as §3
[2] = Cytotoxicity against human UACC257 cells assessed as cell growth at 10 uM after 48 hrs by SRB assay relative to untreated control; settings: UACC-257, 48 h, read-out: Activity; outline: as §1
HT-29 = experiment: Cytotoxicity against human HT-29 cells assessed as cell growth at 10 uM after 48 hrs by SRB assay relative to untreated control; settings: HT-29, 48 h, read-out: Activity; outline: as §2
SF-539 = experiment: Cytotoxicity against human SF539 cells assessed as cell growth at 10 uM after 48 hrs by SRB assay relative to untreated control; settings: SF-539, 48 h, read-out: Activity; outline: as §3
CCRF-CEM = experiment: Cytotoxicity against human CCRF-CEM cells assessed as cell growth at 10 uM after 48 hrs by SRB assay relative to untreated control; settings: read-out: Activity; outline: as §2
HCT-15 = experiment: Cytotoxicity against human HCT15 cells assessed as cell growth at 10 uM after 48 hrs by SRB assay relative to untreated control; settings: HCT-15, 48 h, read-out: Activity; outline: as §2
NCI-H322M = experiment: Cytotoxicity against human NCI-H322M cells assessed as cell growth at 10 uM after 48 hrs by SRB assay relative to untreated control; settings: read-out: Activity; outline: as §3
[3] = Cytotoxicity against human UO31 cells assessed as cell growth at 10 uM after 48 hrs by SRB assay relative to untreated control; settings: UO-31, 48 h, read-out: Activity; outline: as §1
OVCAR-3 = experiment: Cytotoxicity against human OVCAR3 cells assessed as cell growth at 10 uM after 48 hrs by SRB assay relative to untreated control; settings: OVCAR-3, 48 h, read-out: Activity; outline: as §3
HCC 2998 = experiment: Cytotoxicity against human HCC2998 cells assessed as cell growth at 10 uM after 48 hrs by SRB assay relative to untreated control; settings: HCC 2998, 48 h, read-out: Activity; outline: as §2
HOP-92 = experiment: Cytotoxicity against human HOP92 cells assessed as cell growth at 10 uM after 48 hrs by SRB assay relative to untreated control; settings: HOP-92, 48 h, read-out: Activity; outline: as §2
RXF 393 = experiment: Cytotoxicity against human RXF393 cells assessed as cell growth at 10 uM after 48 hrs by SRB assay relative to untreated control; settings: RXF 393, 48 h, read-out: Activity; outline: as §3
[4] = Cytotoxicity against human OVCAR4 cells assessed as cell growth at 10 uM after 48 hrs by SRB assay relative to untreated control; settings: OVCAR-4, 48 h, read-out: Activity; outline: as §3
NCI-H522 = experiment: Cytotoxicity against human NCI-H522 cells assessed as cell growth at 10 uM after 48 hrs by SRB assay relative to untreated control; settings: NCI-H522, 48 h, read-out: Activity; outline: as §3
[5] = Cytotoxicity against human NCI-ADR-RES cells assessed as cell growth at 10 uM after 48 hrs by SRB assay relative to untreated control; settings: read-out: Activity; outline: as §3
SK-MEL-2 = experiment: Cytotoxicity against human SK-MEL-2 cells assessed as cell growth at 10 uM after 48 hrs by SRB assay relative to untreated control; settings: SK-MEL-2, 48 h, read-out: Activity; outline: as §3
M14 = experiment: Cytotoxicity against human M14 cells assessed as cell growth at 10 uM after 48 hrs by SRB assay relative to untreated control; settings: M14, 48 h, read-out: Activity; outline: as §2
SK-OV-3 = experiment: Cytotoxicity against human SKOV3 cells assessed as cell growth at 10 uM after 48 hrs by SRB assay relative to untreated control; settings: SK-OV-3, 48 h, read-out: Activity; outline: as §1
SN12C = experiment: Cytotoxicity against human SN12C cells assessed as cell growth at 10 uM after 48 hrs by SRB assay relative to untreated control; settings: read-out: Activity; outline: as §1
T47D = experiment: Cytotoxicity against human T47D cells assessed as cell growth at 10 uM after 48 hrs by SRB assay relative to untreated control; settings: read-out: Activity; outline: as §1
NCI-H460 = experiment: Cytotoxicity against human NCI-H460 cells assessed as cell growth at 10 uM after 48 hrs by SRB assay relative to untreated control; settings: NCI-H460, 48 h, read-out: Activity; outline: as §3
NCI-H226 = experiment: Cytotoxicity against human NCI-H226 cells assessed as cell growth at 10 uM after 48 hrs by SRB assay relative to untreated control; settings: NCI-H226, 48 h, read-out: Activity; outline: as §3
COLO 205 = experiment: Cytotoxicity against human COLO205 cells assessed as cell growth at 10 uM after 48 hrs by SRB assay relative to untreated control; settings: COLO 205, 48 h, read-out: Activity; outline: as §2
CAKI-1 = experiment: Cytotoxicity against human Caki1 cells assessed as cell growth at 10 uM after 48 hrs by SRB assay relative to untreated control; settings: CAKI-1, 48 h, read-out: Activity; outline: as §2
[6] = Cytotoxicity against human OVCAR5 cells assessed as cell growth at 10 uM after 48 hrs by SRB assay relative to untreated control; settings: OVCAR-5, 48 h, read-out: Activity; outline: as §3
SK-MEL-28 = experiment: Cytotoxicity against human SK-MEL-28 cells assessed as cell growth at 10 uM after 48 hrs by SRB assay relative to untreated control; settings: SK-MEL-28, 48 h, read-out: Activity; outline: as §1

SMILES | growth at 10 µM (SK-MEL-5) [%] | growth at 10 µM (ACHN) [%] | growth at 10 µM (SNB-19) [%] | growth at 10 µM (BT-549) [%] | growth at 10 µM (MDA-MB-231) [%] | growth at 10 µM [1] [%] | growth at 10 µM (OVCAR-8) [%] | growth at 10 µM [2] [%] | growth at 10 µM (HT-29) [%] | growth at 10 µM (SF-539) [%] | growth at 10 µM (CCRF-CEM) [%] | growth at 10 µM (HCT-15) [%] | growth at 10 µM (NCI-H322M) [%] | growth at 10 µM [3] [%] | growth at 10 µM (OVCAR-3) [%] | growth at 10 µM (HCC 2998) [%] | growth at 10 µM (HOP-92) [%] | growth at 10 µM (RXF 393) [%] | growth at 10 µM [4] [%] | growth at 10 µM (NCI-H522) [%] | other results
O=C1Nc2nc3ccccn3c2C(=O)[C@H](Cc2ccccc2)N1 | 97.2 | 97 | 103 | 96.9 | 106 | 102 | 95.8 | 89.8 | 106 | 95.9 | 113 | 94.6 | 103 | 90.2 | 101 | 97.5 | 86.5 | 105 | 111 | 94 | growth at 10 µM [5]: 98.7%; growth at 10 µM (SK-MEL-2): 113%; growth at 10 µM (M14): 93%; growth at 10 µM (SK-OV-3): 112%; growth at 10 µM (SN12C): 105%; growth at 10 µM (T47D): 103%; growth at 10 µM (NCI-H460): 103%; growth at 10 µM (NCI-H226): 104%; growth at 10 µM (COLO 205): 126%; growth at 10 µM (CAKI-1): 96.2%; growth at 10 µM [6]: 95%; growth at 10 µM (SK-MEL-28): 114%
C[C@H]1NC(c2ccc(Br)cc2)=Nc2nc3ccccn3c2C1=O | 94.2 | 94 | 92.5 | 75.5 | 74 | 86.5 | 94.5 | 101 | 104 | 95.5 | 96.9 | 97.1 | 86.1 | 51.5 | 95.9 | 112 | 66.6 | 94.8 | 111 | 79.2 | growth at 10 µM [5]: 95.7%; growth at 10 µM (SK-MEL-2): 81.8%; growth at 10 µM (M14): 99.2%; growth at 10 µM (SK-OV-3): 97.8%; growth at 10 µM (SN12C): 94.6%; growth at 10 µM (T47D): 85%; growth at 10 µM (NCI-H460): 101%; growth at 10 µM (NCI-H226): 85.7%; growth at 10 µM (COLO 205): 106%; growth at 10 µM (CAKI-1): 93.2%; growth at 10 µM [6]: 98.2%; growth at 10 µM (SK-MEL-28): 97.5%
O=C1c2c(nc3ccccn23)NC(=O)N2CCC[C@@H]12 | 99.5 | 101 | 104 | 82.8 | 118 | 94.6 | 94.2 | 91 | 106 | 91.7 | 102 | 99.9 | 106 | 95.1 | 108 | 105 | 86.2 | 104 | 104 | 106 | growth at 10 µM [5]: 100%; growth at 10 µM (SK-MEL-2): 107%; growth at 10 µM (M14): 94.8%; growth at 10 µM (SK-OV-3): 99.7%; growth at 10 µM (SN12C): 106%; growth at 10 µM (T47D): 92.8%; growth at 10 µM (NCI-H460): 105%; growth at 10 µM (NCI-H226): 100%; growth at 10 µM (COLO 205): 123%; growth at 10 µM (CAKI-1): 97.9%; growth at 10 µM [6]: 101%; growth at 10 µM (SK-MEL-28): 106%
C[C@@H]1NC(c2ccc(Br)cc2)=Nc2nc3ccccn3c2C1=O | 31.9 | 69.2 | 82.6 | 49.3 | 52.7 | 71.3 | 72.5 | 70 | 17.5 | 74.7 | 79.4 | 30.8 | 74 | 62 | 17.3 | 69 | 59.5 | 68.2 | 77.5 | 34.8 | growth at 10 µM [5]: 39.4%; growth at 10 µM (SK-MEL-2): 47.4%; growth at 10 µM (M14): 31.8%; growth at 10 µM (SK-OV-3): 72%; growth at 10 µM (SN12C): 91.8%; growth at 10 µM (T47D): 67.2%; growth at 10 µM (NCI-H460): 32.5%; growth at 10 µM (NCI-H226): 68.3%; growth at 10 µM (COLO 205): 26.3%; growth at 10 µM (CAKI-1): 44.1%; growth at 10 µM [6]: 82.4%; growth at 10 µM (SK-MEL-28): 66.2%

— ChEMBL document CHEMBL3124806, “Imidazopyridine-fused [1,3]-diazepinones: synthesis and antiproliferative activity” (Eur J Med Chem, 2014)
